Most compounds without a hit are left out; they make up all but 3% or so of the library.
Apaf1 inhib = inhibitors of human Apaf-1 apoptosome, primary screen, biochemical, DEVD-Rh110 fluorescence, uHTS. reconstituted apoptosome caspase-3 activity. inhibition, % at 20 µM. actives 0.71% (n = 330,000). Apoptotic protease-activating factor 1 (Homo sapiens), O14727; active = inhibition of at least 40% at 20 µM;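 note: plate controls were DMSO wells for no effect and DEVD-CHO caspase inhibitor wells for full effect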
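Material: cell-free apoptosome with Apaf-1, procaspase-3 and caspase-9; Buffer or medium: Hepes pH 7.5 with detergent and BSA; Reagent: cytochrome c trigger plus (Z-DEVD)2-Rh110 caspase-3 substrate; Times: compound with Apaf-1, dATP, procaspase-3 30 min, then 50 min reaction, room temperature; Technique: Rh110 fluorescence intensity.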
UBC13 inh = UBC13 polyubiquitin chain formation inhibitors, primary screen, biochemical, TR-FRET, uHTS; Ubiquitin-conjugating enzyme E2 N (Homo sapiens), P61088; inhibition, % at 20 µM; AID 485273, 2010; actives 0.47% (n = 330,000); in the data active = inhibition above about 45%, passing the limit was not always enough
Target sequence (P61088 whole entry, looked up): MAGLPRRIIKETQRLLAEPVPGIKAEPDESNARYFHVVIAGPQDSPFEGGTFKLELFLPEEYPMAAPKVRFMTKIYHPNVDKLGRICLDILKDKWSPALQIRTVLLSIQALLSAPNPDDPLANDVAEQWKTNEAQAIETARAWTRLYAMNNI
SENP8 block-1 = human SENP8 protease inhibitors, primary screen, biochemical, fluorescence, Nedd8 protein substrate, uHTS; Sentrin-specific protease 8 (Homo sapiens), Q96LD8; recombinant SENP8; inhibition, % at 20 µM; actives 0.64% (n = 360,000); AID 602440, 2012; in the data active = inhibition mostly above about 40%, no sharp cut-off; inactive = mostly below about 27%
SENP8 block-2 = SENP8 protease inhibitors, primary screen, biochemical, luminescence; Sentrin-specific protease 8 (Homo sapiens), Q96LD8; purified SENP8, Z-RLRGG-aminoluciferin cleavage; inhibition, % at 10 µM; actives 1.2% (n = 330,000); in the data active = inhibition above about 50%
SENP7 block = SENP7 protease inhibitors, primary screen, biochemical, luminescence, uHTS; recombinant SENP7, Z-RLRGG-aminoluciferin luminescence, 40 min; inhibition, % at 5 µM; actives 1.5% (n = 330,000); AID 434973, 2010;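 active = inhibition above about 50% at the single test dose, limit read from the data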;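 note: plate controls were DMSO with enzyme for no effect and no enzyme buffer wells for full effect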
Target sequence (Q9BQF6 706-1050 limits assumed): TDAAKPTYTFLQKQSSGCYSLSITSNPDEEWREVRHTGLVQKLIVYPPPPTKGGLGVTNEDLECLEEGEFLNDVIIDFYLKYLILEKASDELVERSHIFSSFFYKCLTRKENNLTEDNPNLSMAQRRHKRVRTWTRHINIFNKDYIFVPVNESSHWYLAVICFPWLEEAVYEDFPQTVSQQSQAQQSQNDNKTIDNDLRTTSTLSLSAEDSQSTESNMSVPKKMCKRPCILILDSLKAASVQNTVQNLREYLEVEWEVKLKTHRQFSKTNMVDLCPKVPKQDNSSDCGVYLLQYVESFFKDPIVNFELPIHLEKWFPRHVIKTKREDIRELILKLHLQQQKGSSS
SENP6 inh = SENP6 protease inhibitors, primary screen, biochemical, luminescence, uHTS; Recombinant SENP6 catalytic domain, aminoluciferin luminescence; inhibition, % at 10 µM; actives 1.8% (n = 330,000);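 active = inhibition above about 50% at the single tested dose, limit read from the data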;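 note: plate controls were DMSO wells with enzyme for no effect and DMSO wells lacking enzyme for full effect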
Active calls of the source: *; . = no result given; ! = not active in a repeat.

SMILES	Apaf1 inhib	UBC13 inh	SENP8 block-1	SENP8 block-2	SENP7 block	SENP6 inh
COc1ccc(Cn2c(SCc3ccccc3C)nc3cc(OC)c(OC)cc3c2=N)cc1	70*	34	-1	-5	3	3
Nc1[nH]n2c(=O)cc(-c3ccccc3)nc2c1N=Nc1ccccc1	34	-85	57*	1	13	9
CC(=O)Nc1ccc2c(c1)Cc1cc(N3C(=O)C=CC3=O)ccc1-2	.	.	12	.	.	.
O=c1c2ccccc2c(C=Nc2cccc(S(=O)(=O)NC3=NCCCCC3)c2)c(O)n1Cc1ccccc1	27	-8	4	8	24	53*
FC(F)(F)c1nc2ccccc2n2c(-c3ccc(Cl)cc3)nnc12	3	16	-431	0	0	8
CC(=O)Nc1c([N+](=O)[O-])cc2c3c(cccc13)CC2	.	.	13	.	.	.
COc1ccc(N=Nc2ccc(N)nc2N)cc1	11	-177	4	73*	78*	78*
Cc1nn(-c2ccccc2)c(N)c1N=Nc1cccc(S(=O)(=O)N2CCOCC2)c1	4	-30	41*	1	2	3
Cc1ccccc1NC1=C(C(=O)c2ccccc2)N(C)S(=O)(=O)c2ccccc21	19	-15	43*	1	5	-11
CC(C)Oc1ccc(CN2CCC2(C)C(=O)Nc2cccc3cccnc23)cc1 (stereo not given)	.	.	-29	.	.	.
N/C(=N\OC(=O)c1cccc(Br)c1)c1ccccn1	15	1	3	86*	98*	96*
c1ccc2c(c1)nnn1c3ccccc3nc21	7	-21	.	86*	96*	96*
Cc1ccccc1-c1nnc(-c2cccs2)o1	-17	7	-145	55*	55*	82*
CCSc1nnc(NC(=O)c2ccccc2C)s1	-1	6	2	36	44	55*
CC(C)CN1CCC1(C)C(=O)Nc1cccc(C#N)c1 (stereo not given)	.	.	4	.	.	.
CCC(CC)C(=O)N(C)c1c(C)nc2c(OCC3CCCCC3)cccn12	.	.	10	.	.	.
CCCNC(=O)C1(C)CCCN(C(=O)c2cc(F)ccc2C)C1 (stereo not given)	.	.	11	.	.	.
Cc1ccccc1C(=O)NNC(=O)c1ccc(F)cc1	-2	13	21	3	8	5
O=C(NCc1ccccc1)C(=O)Nc1cccc(C(=O)O)c1	1	-3	23	84*	93*	93*
O=c1cc(N2CCCCC2)c(-c2ccccc2)nn1Cc1ccccc1	10	-6	10	-8	-2	-3
Cc1nn(-c2ccccc2)c(Cl)c1/C=N/NC(=O)OC(C)(C)C	8	-3	1	-9	-12	-15
Cn1nc2c3cc(F)ccc3n(Cc3ccc(F)cc3)cc-2c1=O	1	4	9	-2	0	-5
CCCNC(=O)Nc1nc(C(N)c2ccc(OC)cc2)cs1 (stereo not given)	.	.	7	.	.	.
Brc1ccc(Cn2c(-c3ccc(Br)o3)nc3ccccc32)o1	.	.	-28	.	.	.
CSc1ccc2c(c1)N(CCC1CCCCN1C)c1ccccc1S2 (stereo not given)	55*	72*	-12	1	6	-4
SMILES	Apaf1 inhib	UBC13 inh	SENP8 block-1	SENP8 block-2	SENP7 block	SENP6 inh
CC(=O)Oc1ccc(-c2nc3ccccc3c(=O)o2)cc1	9	3	-10	-18	10	34
C#CCOCCOCCOCCNc1nc(N2CCN(C(=O)CCCCCCCCCCNC(=O)Cn3cc(CCCCCN)nn3)CC2)nc(N2CCN(C(=O)CCCCCCCCCCNC(=O)[C@H](CO)n3cc(CCCCCN)nn3)CC2)n1	63*	117*	23	-6	-2	-12
COc1cnc(-c2cccc(C(F)(F)F)c2)c(NC(=O)c2cc3ccccc3s2)n1	.	.	-8	.	.	.
O=C(NCc1ccccc1)C(C1CC1)n1c(=O)c(-c2ccco2)nc2ccccc21 (stereo not given)	.	.	-403	.	.	.
CC(=O)C1=CCC(c2ccccc2)N(S(=O)(=O)c2ccccc2)C1 (stereo not given)	.	.	25	.	.	.
Oc1ccc(/C=N/N(Cc2ccccc2)c2ccccc2)c(O)c1O	.	.	56*	.	.	.
COc1cc(/C=C/c2ccc3cccc(O)c3n2)cc(OC)c1OC	13	-4	-146	-4	-8	2
Cc1cc(C)c2nc(NNC(=O)c3cc(=O)c4ccccc4o3)sc2c1	19	-85	4	63*	2	79*
Cc1cccc(C)c1NC(=O)CN(C)C(=O)c1ccccc1SCC(=O)N1CCCC1	42*	7	0	-7	7	6
O=C(/C=C/[C@H]1O[C@@H](n2ccc(=O)[nH]c2=O)[C@H](O)[C@@H]1O)NCc1ccccc1	.	.	18	.	.	.
O=C(O)CSc1ccc(NC(=O)Nc2ccccc2F)cc1	1	2	15	95*	98*	-5
CN(C)c1ccc(N=Nc2ccccc2C(=O)OCC(=O)NCC2CCCCC2)cc1	23	-170	50*	-3	-4	20

Screening data as filed in PubChem BioAssay.
